High-throughput results deposited in PubChem BioAssay by several laboratories.
Most compounds without a hit are left out; they make up all but 3.4% or so of the library.
TAAR1 antag = human TAAR1 antagonists, primary screen, Fluo-8 calcium fluorescence, CHO RD-HGA16 cells | AID 624466, 2012 | antagonist | Trace amine-associated receptor 1 (Homo sapiens), Q96RJ0 | inhibition, % at 3 µM | 360,000 tested, 1.5% active;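 active = inhibition above a per-plate cutoff, the mean inhibition of test compounds on that plate plus 3 SD, cut at about 49% in these data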;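 note: 0% = DMSO plus EC80 beta-PEA response and 100% = DMSO alone without agonist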
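Assay system: RD-HGA16 CHO cells with stable hTAAR1 and Gα16 / Reagent: EC80 β-phenethylamine stimulus / Doses: 3 µM, single point / Timing: dye loading 75 min at 37 °C, then 30 min room temperature / Measured by: Fluo-8 intracellular calcium dye fluorescence, real-time kinetic reads / Controls: vehicle wells and EC80 agonist wells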
zfTRPN1 agonist = zebrafish TRPN1 channel agonists, primary screen, cell-based, HEK293, calcium fluorescence; activation, % at 3 µM; HEK293 zebrafish TRPN1-YFP, Fluo-8 calcium fluorescence; 100% = response to 87 µM carbachol; 220,000 tested, 0.18% active;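 active = activation above its plate's cutoff, the mean activation of test wells on that plate plus 3 SD, cut at about 19% in these data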;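 note: 0% = DMSO alone and 100% = 87 µM carbachol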
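Material: zebrafish TRPN1-YFP in HEK293 cells; Doses: single test compound dose, 3 µM nominal, 0.3% DMSO; Timing: dye loading 1 h at 37 °C, then 30 min room temperature; Technique: intracellular calcium fluorescence with Fluo-8; Benchmarks: high carbachol 87 µM, low DMSO alone.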
LANA-H2B inh = blockers of LANA interaction with H2A/H2B – biochemical, FP readout, HTS, primary screen | 320,000 tested, 0.6% active | AID 2629, 2010 | cell-free LANA-H2A/H2B peptide, fluorescence polarization | inhibition, % (concentration not given with the values) | Protein LANA1 (Human herpesvirus 8 type P (isolate GK18)), Q9QR71; in the data active = inhibition mostly above about 10%, no sharp cut-off; inactive = mostly below about 6.7%
Target sequence (Q9QR71 whole entry, looked up): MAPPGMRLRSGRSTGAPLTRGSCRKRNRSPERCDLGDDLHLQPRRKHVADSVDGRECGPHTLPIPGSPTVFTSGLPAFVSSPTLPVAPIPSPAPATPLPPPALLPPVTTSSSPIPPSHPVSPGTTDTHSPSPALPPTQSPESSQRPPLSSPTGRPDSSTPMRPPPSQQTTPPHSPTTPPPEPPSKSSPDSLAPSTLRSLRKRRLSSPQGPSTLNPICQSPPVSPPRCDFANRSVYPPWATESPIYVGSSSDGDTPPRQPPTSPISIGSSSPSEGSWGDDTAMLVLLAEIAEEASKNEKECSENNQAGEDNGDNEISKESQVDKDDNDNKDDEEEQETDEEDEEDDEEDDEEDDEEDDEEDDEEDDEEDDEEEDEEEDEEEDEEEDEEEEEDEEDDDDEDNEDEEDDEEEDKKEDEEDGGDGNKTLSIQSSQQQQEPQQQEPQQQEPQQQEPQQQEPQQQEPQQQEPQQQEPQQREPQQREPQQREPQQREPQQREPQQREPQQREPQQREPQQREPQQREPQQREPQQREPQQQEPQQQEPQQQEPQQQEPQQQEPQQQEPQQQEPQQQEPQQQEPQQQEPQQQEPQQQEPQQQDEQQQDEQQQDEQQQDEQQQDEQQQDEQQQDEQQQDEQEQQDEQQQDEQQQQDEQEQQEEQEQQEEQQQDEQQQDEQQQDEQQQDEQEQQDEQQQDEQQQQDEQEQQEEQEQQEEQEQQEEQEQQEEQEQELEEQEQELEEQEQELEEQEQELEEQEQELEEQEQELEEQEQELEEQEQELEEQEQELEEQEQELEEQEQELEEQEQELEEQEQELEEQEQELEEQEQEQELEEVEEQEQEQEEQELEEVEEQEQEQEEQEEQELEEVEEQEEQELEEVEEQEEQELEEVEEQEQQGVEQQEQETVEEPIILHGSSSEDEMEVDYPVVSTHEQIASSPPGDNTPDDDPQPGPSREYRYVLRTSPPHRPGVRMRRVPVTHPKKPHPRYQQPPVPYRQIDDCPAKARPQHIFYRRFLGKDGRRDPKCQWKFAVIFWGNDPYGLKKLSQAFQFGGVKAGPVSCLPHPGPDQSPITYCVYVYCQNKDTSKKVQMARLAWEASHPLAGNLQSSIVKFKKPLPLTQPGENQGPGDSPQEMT
TAAR1 ag = human TAAR1 agonists, primary screen, Fluo-8 calcium fluorescence, CHO RD-HGA16 cells | activation, % at 3 µM | Trace amine-associated receptor 1 (Homo sapiens), Q96RJ0 | vehicle wells 0%, saturating PEA agonist 100% | 360,000 tested, 0.99% active;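 active = activation above the mean activation of all test compounds in the run plus 3 SD, cut at about 38% in these data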
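Test system: RD-HGA16 (CHO) cells co-expressing Gα16 and hTAAR1 | Doses: Single dose, 3 µM | Schedule: 17-24 h seeding, 75 min 37 °C dye, 30 min RT | Evaluation: % activation from peak over basal fluorescence ratio, DMSO-to-PEA scaled | Technique: Kinetic Fluo-8 calcium fluorescence | Benchmarks: Low control DMSO, high control PEA (EC100)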
TRPML3 ag = human TRPML3 channel agonists, primary screen, cell-based, HEK293 TRPML3-YFP, Fluo-8 calcium fluorescence, 3 µM; AID 1448, 2008; Mucolipin-3 (Homo sapiens), Q8TDD5; 100% = the carbachol control signal; activation, % at 3 µM; 220,000 tested, 0.29% active;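 active = activation above its plate's cutoff, the mean activation of the plate's test wells plus 3 SD, cut at about 12% in these data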;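 note: 0% = DMSO only wells and 100% = carbachol wells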
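Test system: HEK293 cells stably carrying human TRPML3-YFP; Doses: single dose, 3 µM final nominal compound, 0.3% DMSO final; Schedule: dye loading 1 h 37 °C then 30 min ambient, 125 s read; Technique: Fluo-8 calcium fluorescence; Benchmarks: high control carbachol 87 µM, low control DMSO.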
GPR7 antagonist = GPR7 receptor antagonists, primary screen, cell-based, fluorescence, single concentration; GPR7-expressing cells, fluorescence antagonist assay; inhibition, % at 4.4 µM; 290,000 tested, 1.1% active; AID 1861, 2009; in the data active = inhibition above about 16%, passing the limit was not always enough;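 note: cells stimulated with the agonist NPW; 0% = agonist with vehicle and 100% = vehicle without agonist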
* = called active by the depositor; · = no result shown; + = active, no number; ! = a repeat was not active.

SMILES	TAAR1 antag	zfTRPN1 agonist	LANA-H2B inh	TAAR1 ag	TRPML3 ag	GPR7 antagonist
O=C(C(=O)N1CCN(S(=O)(=O)c2ccc(Cl)cc2)CC1)c1cccc(C(F)(F)F)c1	-12	·	·	0	·	·
CCCc1cc(C(=O)Nc2ccc(C(=O)c3ccc(F)cc3)cc2)n(C)n1	·	·	3	·	·	17
Cc1cc(N2CCNC[C@@H]2C)ccc1N1CCS(=O)(=O)CC1	-7	·	·	0	·	·
COC(=O)CN1C(=O)CSc2ccc(S(=O)(=O)N3CCC(C)CC3)cc21	14	·	·	-1	·	·
CCOC(=O)[C@]12CCC=C1N(Cc1ccccc1)C(=O)[C@H](CC(=O)NCCCN1CCCC1=O)C2	-3	·	·	1	·	·
c1ccc(CNc2nc(NCCc3ccncc3)c3sccc3n2)cc1	106*	·	·	125*	·	·
O=C(NNC(=O)c1cc(-c2cccnc2)nc2ccccc12)Nc1ccc(Cl)cc1	82*	4	-1	13	3	-9
CNc1nc(-c2ccc3c(c2)CCN3C(=O)c2ccccc2F)cs1	53*	1	·	2	0	-2
O=c1[nH]c(=O)c2[nH]c(=S)n(-c3ccccc3)c2[nH]1	-11	·	·	2	·	·
COc1ccc(OCC(=O)Nc2ccc(S(=O)(=O)N3CCOCC3)cc2)cc1	13	2	28*	15	0	-9
O=C(/C=C/c1ccco1)Nc1ccc(Oc2ccc(Cl)cc2)cc1	78*	2	2	10	1	7
O=C(C1CCCN(S(=O)(=O)c2cccc3nonc23)C1)N1CCN(c2cccc(Cl)c2)CC1 (stereo not given)	49*	-1	4	10	0	8
CC(=O)Nc1cccc(N)c1	6	·	28*	1	·	·
Cn1cccc1CNCC(O)c1ccccc1 (stereo not given)	1	·	0	24	·	-5
CCN=C1NC(c2ccc(F)cc2)C(C(=O)OC)=C(C)N1Cc1ccc(C(F)(F)F)cc1 (stereo not given)	45	·	·	28	·	·
CC(C)CC(N)c1csc(Nc2ccc(C(=O)c3ccccc3)cc2)n1 (stereo not given)	29	·	·	41*	·	·
O=C(NCCNc1ccc([N+](=O)[O-])cc1)c1ccc(Cl)cc1	-4	0	1	6	0	7
COc1ccc2c(c1)C(C)=CC(C)(C)N2S(=O)(=O)c1ccc(Br)cc1	10	-1	4	0	2	29*
O=C1c2ccccc2C(c2nnnn2Cc2ccccc2)N1Cc1cccnc1 (stereo not given)	-12	·	·	1	·	·
N#CCS(=O)(=O)c1cccc[n+]1[O-]	-11	·	·	3	·	·
CCOC(=O)C1CSCCS(=O)(=O)N1Cc1cccc(F)c1 (stereo not given)	6	·	·	1	·	·
Cc1ccc(SCc2cc(=O)[nH]c(N3CCOCC3)n2)cc1	0	1	17*	5	1	0
Cc1ccc(-c2csc(NC(=O)c3cccc(N4C(=O)CCC4=O)c3)n2)o1	·	3	-1	·	1	-1
CCOCCCNC(=O)/C=C1\Sc2ccccc2N(Cc2ccccc2F)C1=O	13	-1	2	7	0	19*
CC(NCC(O)COC1CCC(C(C)(C)C)CC1)c1ccccc1 (stereo not given)	1	1	9	44*	1	13
SMILES	TAAR1 antag	zfTRPN1 agonist	LANA-H2B inh	TAAR1 ag	TRPML3 ag	GPR7 antagonist
O=C(NCCOc1ccccc1)c1ccccc1[N+](=O)[O-]	-10	-1	-4	3	1	2
Cc1cccc(C(=O)Nc2oc(-c3ccccc3)cc2C#N)c1	49*	0	-2	5	0	2
CCC(C)(CC(=O)Nc1nccs1)c1ccccc1 (stereo not given)	5	·	0	2	·	-5
O=C1/C(=C\c2cccc(O)c2)SC(=S)N1Cc1ccccc1	-10	·	2	0	·	-13
CC(C)Cn1c(N)c(C(=O)COC(=O)c2cc(C(F)(F)F)nc3c(C(F)(F)F)cccc23)c(=O)n(C)c1=O	-8	1	1	3	1	-13
CN(CC(=O)Nc1cccc(F)c1)CC(=O)Nc1cccc(S(=O)(=O)N2CCCCC2)c1	23	·	-1	16	·	·
CCCCNc1c(-c2ccc(OC)c(SC(C)CC)c2)nc2cc(C)ccn12 (stereo not given)	72*!	·	·	10	·	·
CC(=O)N1CCN(C(=O)c2c(-c3ccccc3)noc2C)CC1	-6	·	22*	3	·	·
O=C(c1coc2ccc(O)c(CN3CCOCC3)c12)C1CC1	-17	0	3	10	0	-8
Brc1ccc(C2=NC(Cc3ccccc3)CO2)cc1 (stereo not given)	15	-1	-2	0	0	2
COc1cccc(NC(=O)CSc2nnc(-c3ccc(C)cc3)o2)c1	51*	-1	-3	61*	0	5
COc1cc(Cl)ccc1OCc1cc(C(=O)NC2CCc3ccccc32)no1 (stereo not given)	-36	·	29*	2	·	-14
COc1ccc(NS(=O)(=O)c2cc(NC(=O)Cc3cccs3)ccc2C)cc1	-3	-2	5	1	-1	15
CCOc1ccc(S(=O)(=O)N2CCCCC2)cc1NC(=O)CN1C(=O)NC(C)(c2ccc(C)cc2)C1=O (stereo not given)	·	·	-4	·	·	·
COc1ccccc1CNC(=O)COC(=O)c1ccccc1-c1ccccc1	6	·	-2	0	·	·
CCc1ccc(N2C(=O)CN(Cc3cccs3)C2=S)cc1	-18	-1	+	1	0	1
COc1cc(NC(=O)c2ccc(S(=O)(=O)N(C)c3ccccc3)cc2)cc(OC)c1	51*	·	·	0	·	·
O=C(N/N=C/c1ccco1)c1cc(=O)[nH]c2ccccc12	14	-1	16*	15	1	-3
